Reference: ChEMBL document CHEMBL3576829, “Design, synthesis and evaluation of scutellarein-O-alkylamines as multifunctional agents for the treatment of Alzheimer's disease” (Eur J Med Chem, 2015)

Assays:
[1] = Inhibition of BuChE in rat serum using butyrylthiocholine iodide as substrate after 15 mins by Ellman's method; conditions: 0.25 h
How it was run: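 Rat serum (25%, 10 µL) in 100 µL with 1 mmol/L butyrylthiocholine iodide stock, pH 7.4 phosphate buffer and graded inhibitor levels, 37°C for 15 min; DTNB (0.2%) then added and absorbance read at 405 nm.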

[2] = species on record: Rattus norvegicus; assay: Selectivity index, ratio of IC50 for rat serum BuChE to IC50 for rat cortex AChE
[3] = molecular target: Acetylcholinesterase (Electrophorus electricus, UniProt O42275); assay: Inhibition of electric eel AChE using acetylthiocholine iodide as substrate after 15 mins by Ellman's method
Sequence of Acetylcholinesterase (Electrophorus electricus, UniProt O42275) (O42275 whole entry): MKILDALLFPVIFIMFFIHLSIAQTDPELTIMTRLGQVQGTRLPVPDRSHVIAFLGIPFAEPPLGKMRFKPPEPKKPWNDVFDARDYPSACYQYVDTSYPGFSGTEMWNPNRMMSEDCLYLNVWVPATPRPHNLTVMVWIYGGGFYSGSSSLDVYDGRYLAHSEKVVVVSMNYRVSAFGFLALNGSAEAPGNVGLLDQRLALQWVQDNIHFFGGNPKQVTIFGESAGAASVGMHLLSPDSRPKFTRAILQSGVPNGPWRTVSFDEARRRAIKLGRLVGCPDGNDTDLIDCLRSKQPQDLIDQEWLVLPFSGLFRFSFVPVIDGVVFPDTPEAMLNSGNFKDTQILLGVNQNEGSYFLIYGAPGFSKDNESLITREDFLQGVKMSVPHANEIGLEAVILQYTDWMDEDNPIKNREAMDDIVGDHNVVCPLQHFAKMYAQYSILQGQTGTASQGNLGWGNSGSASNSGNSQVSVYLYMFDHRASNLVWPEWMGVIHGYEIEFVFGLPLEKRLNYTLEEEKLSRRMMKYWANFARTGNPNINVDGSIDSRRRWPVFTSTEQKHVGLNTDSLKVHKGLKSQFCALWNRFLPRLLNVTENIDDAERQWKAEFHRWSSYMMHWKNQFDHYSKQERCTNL

[4] = molecular target: T1, Acetylcholinesterase (Rattus norvegicus, UniProt P37136); assay: Inhibition of AChE in rat cortex using acetylthiocholine iodide as substrate after 15 mins by Ellman's method
T1 sequence (P37136 whole entry): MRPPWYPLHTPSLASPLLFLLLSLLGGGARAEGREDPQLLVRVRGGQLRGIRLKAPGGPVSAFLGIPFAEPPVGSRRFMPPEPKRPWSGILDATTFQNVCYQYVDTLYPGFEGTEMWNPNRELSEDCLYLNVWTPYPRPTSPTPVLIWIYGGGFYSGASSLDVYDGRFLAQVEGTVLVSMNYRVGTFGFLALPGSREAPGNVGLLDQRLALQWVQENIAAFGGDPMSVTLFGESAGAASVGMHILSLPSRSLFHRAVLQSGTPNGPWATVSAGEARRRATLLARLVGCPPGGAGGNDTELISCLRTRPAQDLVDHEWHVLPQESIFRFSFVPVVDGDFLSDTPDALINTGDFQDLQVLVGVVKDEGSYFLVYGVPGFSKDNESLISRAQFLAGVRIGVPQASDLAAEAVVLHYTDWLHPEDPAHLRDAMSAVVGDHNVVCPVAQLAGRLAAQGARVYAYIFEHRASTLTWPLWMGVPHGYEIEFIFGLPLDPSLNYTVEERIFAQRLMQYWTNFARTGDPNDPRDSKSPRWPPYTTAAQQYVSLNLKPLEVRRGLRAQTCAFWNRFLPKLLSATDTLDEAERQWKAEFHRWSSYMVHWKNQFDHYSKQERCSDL

COc1ccccc1CN(C)CCCOc1cccc(-c2cc(=O)c3c(O)c(OC)c(OC)cc3o2)c1
IC50 [1]: 354 µM | Ratio IC50 [2]: 43.7 | IC50 [3]: 28.6 µM | IC50 [4]: 8.1 µM

CCN(CCCCCCOc1cccc(-c2cc(=O)c3c(O)c(OC)c(OC)cc3o2)c1)Cc1ccccc1OC
IC50 [1]: 484 µM | Ratio IC50 [2]: 381 | IC50 [3]: 0.77 µM | IC50 [4]: 1.27 µM

COc1cc2oc(-c3cccc(OCCCCN(C)Cc4ccccc4)c3)cc(=O)c2c(OC)c1OC
IC50 [1]: 90.7 µM | Ratio IC50 [2]: 20 | IC50 [3]: 18.4 µM | IC50 [4]: 4.53 µM

CCN(CCCCOc1cccc(-c2cc(=O)c3c(O)c(OC)c(OC)cc3o2)c1)Cc1ccccc1OC
IC50 [1]: > 500 µM | Ratio IC50 [2]: > 208 | IC50 [3]: 7.97 µM | IC50 [4]: 2.4 µM

CCN(CCCOc1cccc(-c2cc(=O)c3c(O)c(OC)c(OC)cc3o2)c1)Cc1ccccc1OC
IC50 [1]: 240 µM | Ratio IC50 [2]: 152 | IC50 [3]: 4.5 µM | IC50 [4]: 1.58 µM

COc1ccccc1CN(C)CCCCCCOc1cccc(-c2cc(=O)c3c(O)c(OC)c(OC)cc3o2)c1
IC50 [1]: 404 µM | Ratio IC50 [2]: 254 | IC50 [3]: 5.8 µM | IC50 [4]: 1.59 µM

CCN(CCCCCCOc1cccc(-c2cc(=O)c3c(OC)c(OC)c(OC)cc3o2)c1)Cc1ccccc1OC
IC50 [1]: 41.6 µM | Ratio IC50 [2]: 189 | IC50 [3]: 1.3 µM | IC50 [4]: 0.22 µM

COc1cc2oc(-c3ccc(OCCCCN4CCN(Cc5ccccc5)CC4)cc3)cc(=O)c2c(OC)c1OC
IC50 [1]: 131 µM | Ratio IC50 [2]: 51.1 | IC50 [3]: 8.53 µM | IC50 [4]: 2.56 µM

COc1cc2oc(-c3cccc(OCCCCN4CCN(Cc5ccccc5)CC4)c3)cc(=O)c2c(OC)c1OC
IC50 [1]: 109 µM | Ratio IC50 [2]: 27 | IC50 [3]: 25.3 µM | IC50 [4]: 4.03 µM

COc1cc2oc(-c3cccc(OCCN(C)Cc4ccccc4)c3)cc(=O)c2c(OC)c1OC
IC50 [1]: 87.9 µM | Ratio IC50 [2]: 9.6 | IC50 [3]: 35.7 µM | IC50 [4]: 9.2 µM

O=c1cc(-c2ccc(O)cc2)oc2cc(O)c(O)c(O)c12 [SCUTELLAREIN]
IC50 [1]: > 500 µM | IC50 [4]: > 500 µM

COc1ccccc1CN(C)CCCCCCOc1ccc(-c2cc(=O)c3c(O)c(OC)c(OC)cc3o2)cc1
IC50 [1]: > 500 µM | Ratio IC50 [2]: > 98.6 | IC50 [3]: 22.6 µM | IC50 [4]: 5.07 µM

CCN(CCCCOc1cccc(-c2cc(=O)c3c(OC)c(OC)c(OC)cc3o2)c1)Cc1ccccc1
IC50 [1]: 63.4 µM | Ratio IC50 [2]: 27 | IC50 [3]: 8.3 µM | IC50 [4]: 2.35 µM

COc1cc2oc(-c3ccc(OCCCN(C)Cc4ccccc4)cc3)cc(=O)c2c(OC)c1OC
IC50 [1]: 136 µM | Ratio IC50 [2]: 51.8 | IC50 [3]: 11.5 µM | IC50 [4]: 2.62 µM

COc1ccccc1CN(C)CCCCCCOc1ccc(-c2cc(=O)c3c(OC)c(OC)c(OC)cc3o2)cc1
IC50 [1]: 96.1 µM | Ratio IC50 [2]: 214 | IC50 [3]: 2.23 µM | IC50 [4]: 0.45 µM

COc1cc2oc(-c3cccc(OCCN4CCN(Cc5ccccc5)CC4)c3)cc(=O)c2c(OC)c1OC
IC50 [1]: > 500 µM | Ratio IC50 [2]: > 424 | IC50 [3]: 2.91 µM | IC50 [4]: 1.18 µM

COc1cc2oc(-c3cccc(OCCCN4CCN(C)CC4)c3)cc(=O)c2c(OC)c1OC
IC50 [1]: > 500 µM | Ratio IC50 [2]: > 66.9 | IC50 [3]: 35.2 µM | IC50 [4]: 7.47 µM

CCN(CCOc1cccc(-c2cc(=O)c3c(OC)c(OC)c(OC)cc3o2)c1)Cc1ccccc1
IC50 [1]: 79.6 µM | Ratio IC50 [2]: 23.6 | IC50 [3]: 3.8 µM | IC50 [4]: 3.37 µM

COc1cc2oc(-c3cccc(OCCCCN4CCN(C)CC4)c3)cc(=O)c2c(OC)c1OC
IC50 [1]: > 500 µM | Ratio IC50 [2]: > 2000 | IC50 [3]: 1.15 µM | IC50 [4]: 0.25 µM

CCN(CCCOc1cccc(-c2cc(=O)c3c(OC)c(OC)c(OC)cc3o2)c1)Cc1ccccc1OC
IC50 [1]: 77.2 µM | Ratio IC50 [2]: 234 | IC50 [3]: 1.78 µM | IC50 [4]: 0.33 µM

COc1ccccc1CN(C)CCCOc1ccc(-c2cc(=O)c3c(OC)c(OC)c(OC)cc3o2)cc1
IC50 [1]: 108 µM | Ratio IC50 [2]: 61.1 | IC50 [3]: 8.6 µM | IC50 [4]: 1.76 µM
